ChEMBL document CHEMBL1938372, “Design and synthesis of conformationally constrained inhibitors of non-nucleoside reverse transcriptase” (J Med Chem, 2011)
Converted amounts (≈) assume the structure as drawn. The source made the active and inactive calls. The rule behind the calls is not given here.

Key:
[1] = molecular target: Human immunodeficiency virus type 1 reverse transcriptase (Human immunodeficiency virus 1, UniProt Q72547, K103N); assay: Inhibition of Human immunodeficiency virus reverse transcriptase K103N mutant by SPA assay
Summary of the method: (§1)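 Recombinant HIV-1 RT polymerase scintillation proximity assay run with mutant enzyme, reported as Ki (nM). Values are geometric means of at least two determinations, each within 2-fold of the mean; SEM is given where there were ≥3 determinations.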

[2] = tested on: Human immunodeficiency virus; assay: Antiviral activity against Human immunodeficiency virus expressing reverse transcriptase Y181C mutant infected in human MT4 cells by p24 antigen assay in the presence of 10% FBS; format: functional; conditions: Human immunodeficiency virus 1, MT4; read-out: CIC95
Summary of the method: (§2)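 Antiviral spread assay in MT-4 human T-lymphoid cells kept in RPMI 1640 with 10% FBS. Value is the CIC95, the concentration inhibiting virus replication by >95%. Reported as the geometric mean of at least two determinations, all within 2-fold of the mean. Cytotoxicity was checked up to the assay upper limit of 8.3 μM.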

[3] = tested on: Human immunodeficiency virus; assay: Antiviral activity against Human immunodeficiency virus harboring reverse transcriptase L100l/K103N/P225P/H triple mutant assessed as inhibition of viral replication; format: functional, organism-based
Summary of the method: (§3)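 Phenosense cell culture assay against a panel of clinically derived RT mutant viruses in the presence of 10% FBS. IC50 is the compound concentration blocking 50% of viral replication. Each value is the average of two determinations.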

[4] = tested on: Human immunodeficiency virus; assay: Antiviral activity against Human immunodeficiency virus harboring reverse transcriptase K101E/G190A double mutant assessed as inhibition of viral replication; format: functional, organism-based; summary of the method: as §3
[5] = tested on: Human immunodeficiency virus; assay: Antiviral activity against Human immunodeficiency virus harboring reverse transcriptase K103N mutant assessed as inhibition of viral replication; format: functional, organism-based; summary of the method: as §3
Canis familiaris = assay: Dose normalised AUC in Beagle dog at 2 mg/kg, po by LC-MS analysis; format: ADME, organism-based, Canis lupus familiaris; design: dose 2 mg/kg, route oral; conditions: in vivo
Summary of the method: (§4)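 PK in Sprague-Dawley rats (iv solution in DMSO via an indwelling jugular cannula, or oral suspension in aqueous methylcellulose/Methocel) and beagle dogs (iv and oral given crossover, same vehicles). Plasma levels by LC-MS. F from oral versus iv dose-normalized AUC. Average of at least two animals; rat values within 25% of the mean.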

[6] = Inhibition of Human immunodeficiency virus reverse transcriptase by SPA assay
[7] = Solubility of the compound in water at pH 7; format: physicochemical
Summary of the method: (§5)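 Water solubility of the solid compound measured at pH 2 and at pH 7.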

[8] = tested on: Human immunodeficiency virus; assay: Antiviral activity against Human immunodeficiency virus harboring reverse transcriptase Y181C mutant assessed as inhibition of viral replication; format: functional, organism-based; summary of the method: as §3
[9] = tested on: Human immunodeficiency virus; assay: Antiviral activity against Human immunodeficiency virus harboring reverse transcriptase K103N/P225H double mutant assessed as inhibition of viral replication; format: functional, organism-based; summary of the method: as §3
[10] = Volume of distribution in Sprague-Dawley rat at 10 mg/kg, po and 2 mg/kg, iv; format: ADME, organism-based; conditions: in vivo; summary of the method: as §4
[11] = tested on: Human immunodeficiency virus; assay: Antiviral activity against Human immunodeficiency virus harboring reverse transcriptase G190S mutant assessed as inhibition of viral replication; format: functional, organism-based; summary of the method: as §3
[12] = tested on: Human immunodeficiency virus; assay: Antiviral activity against Human immunodeficiency virus expressing wild type reverse transcriptase infected in human MT4 cells by p24 antigen assay in the presence of 50% normal human serum; format: functional; conditions: Human immunodeficiency virus 1, MT4; read-out: CIC95
Summary of the method: (§6)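 MT-4 human T-lymphoid cells in RPMI 1640 with either 10% FBS or 50% NHS; CIC95 taken as the concentration inhibiting virus spread/replication by >95%. Geometric mean of at least two determinations, individual values within 2-fold; SEM given when ≥3 determinations.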

[13] = tested on: Human immunodeficiency virus; assay: Antiviral activity against multidrug-resistant Human immunodeficiency virus assessed as inhibition of viral replication; format: functional, organism-based; summary of the method: as §3
[14] = tested on: Human immunodeficiency virus; assay: Antiviral activity against Human immunodeficiency virus harboring reverse transcriptase Y188L mutant assessed as inhibition of viral replication; format: functional, organism-based; summary of the method: as §3
[15] = tested on: Human immunodeficiency virus; assay: Antiviral activity against Human immunodeficiency virus harboring reverse transcriptase K101E/Y181C/G190A triple mutant assessed as inhibition of viral replication; format: functional, organism-based; summary of the method: as §3
[16] = Plasma clearance in Sprague-Dawley rat at 10 mg/kg, po and 2 mg/kg, iv; format: ADME, organism-based; summary of the method: as §4
[17] = Bioavailability in Sprague-Dawley rat at 10 mg/kg, po and 2 mg/kg, iv; format: ADME, organism-based; conditions: in vivo; summary of the method: as §4
[18] = tested on: Human immunodeficiency virus; assay: Antiviral activity against Human immunodeficiency virus harboring reverse transcriptase L100l mutant assessed as inhibition of viral replication; format: functional, organism-based; summary of the method: as §3
[19] = Half life in Sprague-Dawley rat at 10 mg/kg, po and 2 mg/kg, iv; format: ADME, organism-based; conditions: in vivo; summary of the method: as §4
[20] = Bioavailability in Beagle dog at 2 mg/kg, po and 0.5 mg/kg, iv; format: ADME, organism-based, Canis lupus familiaris; conditions: in vivo; summary of the method: as §4
[21] = tested on: Human immunodeficiency virus; assay: Antiviral activity against Human immunodeficiency virus harboring reverse transcriptase V106A/G190A/F227L triple mutant assessed as inhibition of viral replication; format: functional, organism-based; summary of the method: as §3
[22] = tested on: Human immunodeficiency virus; assay: Antiviral activity against Human immunodeficiency virus harboring reverse transcriptase G190A mutant assessed as inhibition of viral replication; format: functional, organism-based; summary of the method: as §3
[23] = Plasma clearance in Beagle dog at 2 mg/kg, po and 0.5 mg/kg, iv; format: ADME, organism-based, Canis lupus familiaris; summary of the method: as §4
[24] = tested on: Human immunodeficiency virus; assay: Antiviral activity against Human immunodeficiency virus expressing wild type reverse transcriptase infected in human MT4 cells by p24 antigen assay in the presence of 10% FBS; format: functional; conditions: Human immunodeficiency virus 1, MT4; read-out: CIC95; summary of the method: as §6
[25] = Volume of distribution in Beagle dog at 2 mg/kg, po and 0.5 mg/kg, iv; format: ADME, organism-based, Canis lupus familiaris; conditions: in vivo; summary of the method: as §4
[26] = tested on: Human immunodeficiency virus; assay: Antiviral activity against Human immunodeficiency virus harboring reverse transcriptase K103N/Y181C/G190A triple mutant assessed as inhibition of viral replication; format: functional, organism-based; summary of the method: as §3
[27] = tested on: Human immunodeficiency virus; assay: Antiviral activity against Human immunodeficiency virus expressing reverse transcriptase K103N mutant infected in human MT4 cells by p24 antigen assay in the presence of 10% FBS; format: functional; conditions: Human immunodeficiency virus 1, MT4; read-out: CIC95; summary of the method: as §2
[28] = Half life in Beagle dog at 2 mg/kg, po and 0.5 mg/kg, iv; format: ADME, organism-based, Canis lupus familiaris; conditions: in vivo; summary of the method: as §4
[29] = Solubility of the compound in water at pH 2; format: physicochemical; summary of the method: as §5
[30] = molecular target: Human immunodeficiency virus type 1 reverse transcriptase (Human immunodeficiency virus 1, UniProt Q72547, Y181C); assay: Inhibition of Human immunodeficiency virus reverse transcriptase Y181C mutant by SPA assay; summary of the method: as §1
[31] = tested on: Human immunodeficiency virus; assay: Antiviral activity against wild type Human immunodeficiency virus assessed as inhibition of viral replication; format: functional, organism-based
Rattus norvegicus = assay: Dose normalised AUC in Sprague-Dawley rat at 10 mg/kg, po by LC-MS analysis; format: ADME, organism-based; design: dose 10 mg/kg, route oral; conditions: in vivo; summary of the method: as §4
MT4 = assay: Cytotoxicity against human MT4 cells up to 8.3 uM; format: cell-based
Summary of the method: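 MT-4 cells in RPMI 1640 with 10% FBS or 50% NHS, run alongside the antiviral CIC95 assay; cytotoxicity checked up to the assay upper limit of 8.3 μM.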

For `N#Cc1cc(Cl)cc(Oc2c(Cl)ccc3c2cnn3Cc2n[nH]c3nc(N)ccc23)c1`, the Ki [1] was 1.7 nM, the IC95 [2] was 0.068 µM and the inhibition [3] was “Active”. The inhibition [4] was “Active”, the inhibition [5] was “Active” and the AUC/dose (Canis familiaris) was 1.33 µM·h. For the same compound, the Ki [6] was 0.61 nM, the solubility [7] was under 0.1 µg/mL and the inhibition [8] was “Active”. For the same compound, the inhibition [9] was “Active”, the Vd [10] was 2.5 L/kg and the inhibition [11] was “Active”. The IC95 [12] was 0.043 µM, the inhibition [13] was “Active” and the inhibition [14] was “inactive”. The inhibition [15] was “Active”, the clearance [16] was 4.7 mL/min/kg and the bioavailability [17] was 39%. For the same compound, the inhibition [18] was “Active”, the half-life [19] was 378 min and the bioavailability [20] was 32%. For the same compound, the inhibition [21] was “inactive”, the inhibition [22] was “Active” and the clearance [23] was 7.6 mL/min/kg. For the same compound, the IC95 [24] was 4.1 nM, the Vd [25] was 2 L/kg and the inhibition [26] was “Active”. The IC95 [27] was 9.7 nM, the half-life [28] was 168 min and the solubility [29] was 40 µg/mL (≈ 88.8 µM). The Ki [30] was 1.9 nM, the inhibition [31] was “Active” and the AUC/dose (Rattus norvegicus) was 3.64 µM·h. For the same compound, the Activity (MT4) was “Non-toxic”.
